The record followed here is ChEMBL document CHEMBL4152378, “Discovery of a Branched Peptide That Recognizes the Rev Response Element (RRE) RNA and Blocks HIV-1 Replication” (J Med Chem, 2018).

Data set [1] is described as follows: Binding affinity to HIV1 rev response element 2B RNA by 2-AP based displacement assay. More on the design: species or system Human immunodeficiency virus 1. In a few lines:
(§1)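 2-AP-labeled RRE IIB (0.1 μM) refolded at 95 °C 3 min, snap-cooled; titrated with peptide 0–20 μM in 10 mM potassium phosphate, 100 mM KCl, 1 mM MgCl2, 20 mM NaCl, pH 7.0; excitation 310 nm, emission decrease at 372 nm; Kd from Hill fit; at least duplicate, SD. Competition lines include 10-fold excess unlabeled RNA/DNA competitor.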

For data set [2], the system named is Human immunodeficiency virus 1. Put plainly: Binding affinity to HIV1 RRE RNA in HEK293T cells transfected with HIV1 CMV driven GagPol-RRE plasmid assessed as reduction in Rev-RRE dependent nuclear export by measuring intracellular p24 levels at 70 uM after 48 hrs by ELISA relative to control. The data set is classed as cell-based. Put shortly: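 HEK 293T cells transfected with Rev and CMV-driven GagPol-RRE plasmids plus luciferase control; peptides added 5 h after transfection at 70 μM; cells lysed ~48 h post-transfection and intracellular p24 quantified by ELISA as percent inhibition.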
On the technique in general: An ELISA detects its analyte on a solid surface through an enzyme-linked reagent.

Data set [3] in a line: Binding affinity to HIV1 rev response element 2B RNA in presence of 10-fold excess RRE DNA by 2-AP based displacement assay. On the set-up: species or system Human immunodeficiency virus 1. Put shortly: as §1
Data set [4] is described as follows: Cytotoxicity against HEK293T cells assessed as reduction in cell viability after 48 hrs by MTT assay. As to conditions: human. In kind it is cell-based, HEK-293T. In a few lines: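 MTT run in parallel with the transfected HEK 293T reporter set-up; ~48 h post-transfection MTT (5 mg/mL stock in PBS) added, 4 h at 37 °C; solubilized overnight with 10% SDS/0.01 N HCl; absorbance 570 nm; mean ± SD.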
On the technique in general: Formazan colour is commonly taken as a measure of viable cells.

A short description of data set [5]: Binding affinity to HIV1 RRE RNA in HEK293T cells transfected with HIV1 CMV driven GagPol-RRE plasmid assessed as reduction in Rev-RRE dependent nuclear export by measuring intracellular p24 levels after 48 hrs by ELISA relative to control. In kind it is cell-based. As to conditions: Human immunodeficiency virus 1, HEK-293T.
For data set [6], the system named is Human immunodeficiency virus 1. Put plainly: Binding affinity to HIV1 234 nucleotide NL4-3 5'-RRE RNA assessed as protection of secondary Rev binding sites from cleavage by […] incubated for 1 hr by SHAPE analysis.
The nature of data set [7]: Binding affinity to HIV1 rev response element 2B RNA in presence of 10-fold excess no bulge RRE RNA by 2-AP based displacement assay. More on the design: species or system Human immunodeficiency virus 1. In a few lines: as §1
In data set [8] the test system is Human immunodeficiency virus 1. Put plainly: Binding affinity to [32P]-labeled HIV-rev response element 2B RNA assessed as protection of internal loop region from cleavage by RNase A incubated for 1 hr up to 20 uM by autoradiography based nuclease protection assay. Put shortly:
(§2)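 5'-32P RRE IIB (10 nM) with 200 nM unlabeled RRE IIB refolded (95 °C 3 min, ice); incubated with peptide 0–20 μM on ice 4 h in 10 mM Tris pH 7, 100 mM KCl, 10 mM MgCl2; digested on ice with RNase V1 (0.002 U, 10 min) or RNase A (20 ng, 1 h); 12% denaturing PAGE, autoradiography.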

In data set [9] the test system is Human immunodeficiency virus 1. Briefly: Binding affinity to [32P]-labeled HIV-rev response element 2B RNA assessed as protection of upper stem region from cleavage by RNase VI incubated for 10 mins up to 20 uM by autoradiography based nuclease protection assay. Put shortly: as §2
The nature of data set [10]: Binding affinity to HIV1 rev response element 2B RNA in presence of 10-fold excess TAR RNA by 2-AP based displacement assay. On the set-up: species or system Human immunodeficiency virus 1. Put shortly:
as §1

Calls of active or inactive are those of the source. The calls are words filed in the database; no cut-off is given here.

As usually defined, the Kd is the equilibrium constant for the complex coming apart. Usually inhibition stands for the share of the control response that was lost under treatment. With `N=C(N)N[C@@H]1C[C@H](C(=O)NCCCC[C@H](NC(=O)[C@H]2C[C@@H](NC(=N)N)CN2C(=O)[C@H]2C[C@@H](N)CN2C(=O)[C@H]2C[C@@H](NC(=N)N)CN2)C(=O)N2C[C@H](N)C[C@@H]2C(=O)N2C[C@H](N)C[C@@H]2C(=O)N[C@@H](CCCCNC(=O)c2ccc(B3OC(=O)c4cc(O)ccc4O3)cc2)C(=O)N[C@@H](Cc2ccc(O)cc2)C(N)=O)N(C(=O)[C@H]2C[C@@H](N)CN2C(=O)[C@H]2C[C@@H](NC(=N)N)CN2)C1`, the Kd in [1] was 2.57 µM. Moreover, the inhibition in data set [2] is more than 50%.
Taken in the same sequence, the figures for `N=C(N)N[C@@H]1C[C@H](C(=O)N[C@@H](Cc2ccc(O)cc2)C(N)=O)N(C(=O)[C@H](CCCCNC(=O)c2cnccn2)NC(=O)[C@H](Cc2cccc3ccccc23)NC(=O)[C@H](CCCCNC(=O)[C@H](CCCCNC(=O)c2ccc(B(O)O)cc2)NC(=O)[C@H]2C[C@@H](N)CN2C(=O)[C@H]2C[C@@H](NC(=N)N)CN2)NC(=O)[C@H](CCCCNC(=O)c2ccc(B(O)O)cc2)NC(=O)[C@H]2C[C@@H](N)CN2C(=O)[C@H]2C[C@@H](NC(=N)N)CN2)C1` were 1.5 µM and more than 50%.
The matching figures for `N=C(N)N[C@@H]1C[C@H](C(=O)NCCCC[C@H](NC(=O)[C@H]2C[C@@H](NC(=N)N)CN2C(=O)[C@H]2C[C@@H](N)CN2C(=O)[C@H]2C[C@@H](NC(=N)N)CN2)C(=O)N[C@@H](CCCCNC(=O)c2cnccn2)C(=O)N[C@@H](CCCCNC(=O)c2cnccn2)C(=O)NCCN(CC(=O)N[C@@H](Cc2ccc(O)cc2)C(N)=O)C(=O)Cn2cnc3c(=O)[nH]c(N)nc32)N(C(=O)[C@H]2C[C@@H](N)CN2C(=O)[C@H]2C[C@@H](NC(=N)N)CN2)C1`: 1.12 µM and more than 50%.
As for `N=C(N)N[C@@H]1C[C@H](C(=O)N[C@@H](Cc2ccc(O)cc2)C(N)=O)N(C(=O)[C@H](CCCCNC(=O)c2ccc(B(O)O)cc2)NC(=O)[C@H](CCCCNC(=O)c2ccc(B(O)O)cc2)NC(=O)[C@H](CCCCNC(=O)[C@H]2C[C@@H](N)CN2C(=O)[C@H]2C[C@@H](N)CN2C(=O)[C@H]2C[C@@H](NC(=N)N)CN2)NC(=O)[C@H]2C[C@@H](N)CN2C(=O)[C@H]2C[C@@H](N)CN2C(=O)[C@H]2C[C@@H](NC(=N)N)CN2)C1`, binding in [1] was put at a Kd of 4.46 µM.
Molecule `N=C(N)N[C@@H]1C[C@H](C(=O)NCCN(CC(=O)N[C@@H](CCCCNC(=O)c2ccc(B(O)O)cc2)C(=O)N[C@@H](Cc2ccc(O)cc2)C(N)=O)C(=O)Cn2cnc3c(=O)[nH]c(N)nc32)N(C(=O)[C@H](CCCCNC(=O)[C@H]2C[C@@H](NC(=N)N)CN2C(=O)[C@H]2C[C@@H](NC(=N)N)CN2C(=O)[C@H]2C[C@@H](N)CN2)NC(=O)[C@H]2C[C@@H](NC(=N)N)CN2C(=O)[C@H]2C[C@@H](NC(=N)N)CN2C(=O)[C@H]2C[C@@H](N)CN2)C1` had a Kd in data set [1] of 0.41 µM. The inhibition in data set [2] was more than 50%.
The matching figures for `N=C(N)N[C@@H]1C[C@H](C(=O)N2C[C@H](NC(=N)N)C[C@@H]2C(=O)N[C@@H](CCCCNC(=O)c2cnccn2)C(=O)N[C@@H](Cc2ccc(O)cc2)C(N)=O)N(C(=O)[C@H](CCCCNC(=O)[C@H](CCCCNC(=O)c2cnccn2)NC(=O)[C@H]2C[C@@H](N)CN2C(=O)CN(CCN)C(=O)Cn2cnc3c(=O)[nH]c(N)nc32)NC(=O)[C@H](CCCCNC(=O)c2cnccn2)NC(=O)[C@H]2C[C@@H](N)CN2C(=O)CN(CCN)C(=O)Cn2cnc3c(=O)[nH]c(N)nc32)C1`: 1.64 µM and more than 50%.
By CC50 is commonly meant the concentration giving 50% cytotoxicity. One may read the IC50 as the concentration that gives 50% inhibition. For `N=C(N)N[C@@H]1C[C@H](C(=O)N[C@@H](Cc2ccc(O)cc2)C(N)=O)N(C(=O)CN(CCNC(=O)[C@H](CCCCNC(=O)c2cnccn2)NC(=O)[C@H](CCCCNC(=O)[C@H]2C[C@@H](N)CN2C(=O)CN(CCNC(=O)CN(CCN)C(=O)Cn2cnc3c(=O)[nH]c(N)nc32)C(=O)Cn2cnc3c(=O)[nH]c(N)nc32)NC(=O)[C@H]2C[C@@H](N)CN2C(=O)CN(CCNC(=O)CN(CCN)C(=O)Cn2cnc3c(=O)[nH]c(N)nc32)C(=O)Cn2cnc3c(=O)[nH]c(N)nc32)C(=O)Cn2cnc3c(=O)[nH]c(N)nc32)C1`, the Kd turned out to be 0.99 µM in [3], 0.88 µM in data set [1], 2.04 µM in [7] and 3.09 µM in data set [10]. Also, the CC50 at 48 h in data set [4] came to 135 µM. The IC50 in data set [5] is 15.4 µM. In addition, the result in [6], in data set [8] and in [9] was Active. Also, in data set [2], the inhibition was more than 50%.
